Here are results for four compounds from ChEMBL document CHEMBL5120929, “Inhibitor Screen Identifies Covalent Inhibitors of the Protein Histidine Phosphatase PHPT1” (ACS Med Chem Lett, 2022).

Experiment [1] addresses T1, 14 kDa phosphohistidine phosphatase (Homo sapiens) (UniProt Q9NRX4).
T1 sequence (whole entry): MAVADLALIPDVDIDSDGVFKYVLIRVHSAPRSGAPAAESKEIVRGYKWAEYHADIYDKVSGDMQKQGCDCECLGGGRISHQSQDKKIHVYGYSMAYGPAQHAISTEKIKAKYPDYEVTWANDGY
The experiment in a line: Reversible inhibition of PHPT1 (unknown origin) at 1 mM using DiFMUP as fluorogenic substrate preincubated for 30 mins followed by substrate addition by dialysis method. In a few lines:
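Reversibility was tested by measuring PHPT1 inhibition in the fluorogenic activity assay before and after dialysis.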

In experiment [2] the target is T1, 14 kDa phosphohistidine phosphatase (Homo sapiens). The experiment in a line: Mixed inhibition of PHPT1 (unknown origin) assessed as change in Km and Vmax at above 150 uM using DifMUP as substrate by Michaelis-Menten based analysis.
Experiment [3] has the same target. In words: Competitive inhibition of PHPT1 (unknown origin) assessed as change in Km and Vmax at below 150 uM using DifMUP as substrate by Michaelis-Menten based analysis.
The target of experiment [4] is T2, 14 kDa phosphohistidine phosphatase (Homo sapiens, UniProt Q9NRX4).
T2 sequence (Q9NRX4 whole entry): T1 sequence (whole entry)
The experiment in a line: Inhibition of PHPT1 (unknown origin) using DiFMUP as fluorogenic substrate incubated for 30 mins followed by substrate addition and measured every 60 seconds for 30 mins by fluorogenic assay.

Experiment [5] addresses T3, Mediator of RNA polymerase II transcription subunit 25 (Homo sapiens, UniProt Q71SY5).
T3 sequence (Q71SY5 whole entry): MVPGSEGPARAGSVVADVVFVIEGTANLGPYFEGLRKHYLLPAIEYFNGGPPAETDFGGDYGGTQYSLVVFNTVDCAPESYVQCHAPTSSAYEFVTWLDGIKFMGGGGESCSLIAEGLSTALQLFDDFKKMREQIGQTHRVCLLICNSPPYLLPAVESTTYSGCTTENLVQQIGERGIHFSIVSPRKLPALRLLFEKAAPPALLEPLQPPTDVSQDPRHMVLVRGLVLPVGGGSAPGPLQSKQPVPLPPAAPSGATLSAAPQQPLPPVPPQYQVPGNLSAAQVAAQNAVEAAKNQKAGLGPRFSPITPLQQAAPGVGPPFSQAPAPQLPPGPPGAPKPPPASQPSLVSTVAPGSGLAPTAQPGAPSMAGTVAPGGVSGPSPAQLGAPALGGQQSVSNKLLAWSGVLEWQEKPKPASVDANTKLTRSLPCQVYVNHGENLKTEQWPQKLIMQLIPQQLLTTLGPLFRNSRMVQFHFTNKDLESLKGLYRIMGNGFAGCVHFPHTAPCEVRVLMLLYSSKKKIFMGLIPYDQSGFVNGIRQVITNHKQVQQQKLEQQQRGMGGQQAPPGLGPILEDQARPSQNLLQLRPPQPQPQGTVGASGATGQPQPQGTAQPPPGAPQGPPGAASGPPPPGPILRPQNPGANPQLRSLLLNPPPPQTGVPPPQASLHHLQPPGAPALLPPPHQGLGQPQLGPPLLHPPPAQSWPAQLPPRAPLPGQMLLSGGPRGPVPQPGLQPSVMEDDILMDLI
The experiment in a line: Inhibition of Med25 transcriptional activation in human MCF-7 cells by fluorescence polarization assay. Type of experiment: cell-based. The settings on record: mcf7. For orientation: In fluorescence polarisation assays a small probe gives low polarisation when free and higher when bound to something large.

The target in experiment [6] is T1, 14 kDa phosphohistidine phosphatase (Homo sapiens). The experiment in a line: Inhibition of PHPT1 (unknown origin) assessed as inactivation constant measured up to 100 uM incubated up to 30 mins using DiFMUP as fluorogenic substrate by fluorogenic assay. In a few lines:
(§1)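 Kinetics of time-dependent PHPT1 inactivation in the fluorogenic activity assay. Observed inactivation rate constants (kobs) were plotted against inhibitor concentration to obtain kinact and KI.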

Experiment [7] has the same target. The experiment in a line: Time dependent inhibition of PHPT1 (unknown origin) at 10 uM using DiFMUP as fluorogenic substrate preincubated for 15 to 120 mins followed by substrate addition and measured for 30 mins by fluorogenic assay. The settings on record: time 45-150 min, TDE = time-dependent effect.
The target of experiment [8] is T2, 14 kDa phosphohistidine phosphatase. In words: Inhibition of PHPT1 (unknown origin) assessed as inhibition constant measured up to 100 uM incubated up to 30 mins using DiFMUP as fluorogenic substrate by fluorogenic assay. The procedure, abridged: as §1
The target in experiment [9] is T1, 14 kDa phosphohistidine phosphatase (Homo sapiens). In words: Time dependent inhibition of PHPT1 (unknown origin) at 20 uM using DiFMUP as fluorogenic substrate preincubated for 15 to 120 mins followed by substrate addition and measured for 30 mins by fluorogenic assay. Conditions: time 45-150 min, TDE = time-dependent effect.

Activity calls are given as the source filed them. No cut-off for these calls is given here.

On to `CC(=O)Nc1cc([As](=O)(O)O)ccc1O` [ACETARSONE], for which the inhibition entry in [1], in experiment [2] and in experiment [3] was “Active” in each case. This compound also came in with an IC50 in [4] of 100 µM.

As to `Cc1cc(O)c(C=O)c2c1C(=O)Oc1c(C)c(O)c3c(c1O2)C(O)OC3=O` (centres undefined) [NORSTICTIC ACID], the IC50 in [5] is 2.3 µM; in experiment [4], 7.9 µM. Besides, the Kinact in experiment [6] was determined as 1.7 min⁻¹. Also, in experiment [7], the inhibition result was “Tde”. The Ki in experiment [8] stood at 90 µM.

Turning to `COc1cc(C)c2c(c1C=O)Oc1c(c(C)c(O)c3c1C(O)OC3=O)OC2=O` (centres undefined) [STICTIC ACID], the inhibition result in experiment [9] is “Tde”. Besides, in experiment [4], the IC50 came to 22 µM.

For the compound `O=[N+]([O-])c1cc([As](=O)(O)O)ccc1O` [ROXARSONE], the inhibition result in experiment [2] and in experiment [3] was “Active” each time. Moreover, half-maximal inhibition in [4] (IC50) was put at 80 µM.

Broadly, the IC50 is the concentration at which inhibition is half-maximal. As a reminder, the Ki is the equilibrium dissociation constant of an inhibitor or competing ligand from its target.
